# Calls of active or inactive are those of the source. The rule behind the calls is not given here.
# What was measured:
# [1] = test system: Enterococcus faecalis; test: Antibacterial activity against Enterococcus faecalis ATCC 29212 by broth microdilution method; assay type: functional
# Method in brief: (§1)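 Broth microdilution MICs were run per CLSI M07-A8 (2009). The strain panel included C. difficile ATCC 43255, E. faecalis ATCC 29212 and S. pyogenes ATCC BAA-595.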
# [2] = test system: Staphylococcus aureus; test: Antibacterial activity against Staphylococcus aureus ATCC 49951 infected in CD1 mouse assessed as mouse survival up to 5 days; assay type: functional; conditions: ATCC 49951, 120 h
# Method in brief: (§2)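 Female CD1 mice (21–25 g) were infected ip with 1 × 10^8 CFU/mouse, 10–100× the minimal lethal dose. E. faecalis NB04025 was given in 50% rat fecal extract and S. aureus ATCC 49951 in 0.9% NaCl. Compound was given by iv tail-vein bolus at 1 and 5 h post-inoculation, at several dose levels (6 mice/group). ED50 with 95% CI was derived by probit analysis of day-5 survival.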
# [3] = test system: Enterococcus faecium; test: Antibacterial activity against Enterococcus faecium 7130724 by broth microdilution method; assay type: functional
# [4] = Antibacterial activity against Clostridium difficile ATCC 43255 by broth microdilution method; assay type: functional; conditions: Clostridioides difficile; method in brief: as §1
# [5] = test system: Staphylococcus aureus; test: Antibacterial activity against Staphylococcus aureus A4.018 by broth microdilution method; assay type: functional
# [6] = test system: Streptococcus pyogenes; test: Antibacterial activity against Streptococcus pyogenes ATCC BAA-595 by broth microdilution method; assay type: functional; method in brief: as §1
# [7] = test system: Escherichia coli; test: Inhibition of protein synthesis in Escherichia coli S30 extract at 2 uM after 75 mins by luciferase based luminescence assay relative to GE2270A; assay type: functional
# [8] = test system: Enterococcus faecalis; test: Antibacterial activity against Enterococcus faecalis NB04025 infected in CD1 mouse assessed as mouse survival up to 5 days; assay type: functional; conditions: NB04025, 120 h; method in brief: as §2
# [9] = Drug level in Clostridium difficile infected golden syrian hamster cecum at 20 mg/kg, po qd administered for 5 days measured at 3 hrs post dose; assay type: ADME, organism-based, Mesocricetus auratus, Caecum; parameters: dose 20 mg/kg, route oral; conditions: read-out: Drug uptake
# Method in brief: (§3)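 C. difficile-infected hamsters received 20 mg/kg orally (0.6 mL at 3.3 mg/mL) once daily for 5 days. At 1 and 3 h after the fifth dose, 3 animals per time point were sampled: plasma (K2-EDTA, cardiac puncture) and cecal contents. Cecal contents were homogenized in PBS/25% acetonitrile (final 1:25 dilution). Samples were protein-precipitated with acetonitrile containing glyburide internal standard.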
# [10] = Plasma concentration in Clostridium difficile infected golden syrian hamster at 20 mg/kg, po qd administered for 5 days measured at 1 hr post dose; assay type: ADME, organism-based, Mesocricetus auratus; parameters: dose 20 mg/kg, route oral; conditions: golden Syrian, plasma; method in brief: as §3
# [11] = Drug level in Clostridium difficile infected golden syrian hamster cecum at 20 mg/kg, po qd administered for 5 days measured at 1 hr post dose; assay type: ADME, organism-based, Mesocricetus auratus, Caecum; parameters: dose 20 mg/kg, route oral; conditions: read-out: Drug uptake; method in brief: as §3
# [12] = Antibacterial activity against Clostridium difficile ATCC 43255 infected in golden syrian hamster assessed as survival rate at 20 mg/kg, po qd administered days 1 to 5 measured on days 6 to 21; assay type: functional; conditions: Clostridioides difficile
# Method in brief: (§4)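 Golden Syrian hamsters got clindamycin 10 mg/kg sc on day −1. On day 0 they were gavaged with ~7.5 × 10^6 CFU C. difficile ATCC 43255 (0.75 mL). From 24 h post-infection they were dosed orally once daily for up to 5 days (8/dose), in a NaOH/PEG-400/2.5% Cremophor EL solution diluted in pH 7.4 PBS. Vehicle controls were included, and animals were observed twice daily through day 21.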
# [13] = Antibacterial activity against Clostridium difficile ATCC 43255 infected in golden syrian hamster assessed as survival rate at 2 mg/kg, po qd administered days 1 to 5 measured on days 6 to 21; assay type: functional; conditions: Clostridioides difficile; method in brief: as §4
# [14] = Binding affinity to Escherichia coli GDPNP-labelled EF-Tu by surface plasmon resonance analysis
# [15] = test system: Clostridium difficile ATCC 43255; test: Antibacterial activity against Clostridium difficile ATCC 43255 infected in golden syrian hamster assessed as decrease in toxin level in cecum after 21 days by ELISA; assay type: functional; conditions: Caecum
# Method in brief: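 In the clindamycin-pretreated, C. difficile-infected hamster model, oral compound was given once daily on days 1–5. Surviving animals were euthanized at study end (day 21). Cecal homogenates were assayed for C. difficile toxins A and B by Tox A/B II ELISA per kit directions.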
# [16] = Antibacterial activity against Clostridium difficile ATCC 43255 infected in golden syrian hamster assessed as survival rate at 0.2 mg/kg, po qd administered days 1 to 5 measured on days 6 to 21; assay type: functional; conditions: Clostridioides difficile; method in brief: as §4
# [17] = Plasma concentration in Clostridium difficile infected golden syrian hamster at 20 mg/kg, po qd administered for 5 days measured at 3 hrs post dose; assay type: ADME, organism-based, Mesocricetus auratus; parameters: dose 20 mg/kg, route oral; conditions: in vivo, 3 h, BLD = below limit of detection; method in brief: as §3
SMILES,MIC [1] [µg/mL],ED50 [2] [mg/kg],MIC [3] [µg/mL],MIC [4] [µg/mL],MIC [5] [µg/mL],MIC [6] [µg/mL],inhibition at 2 µM [7] [%],ED50 [8] [mg/kg],concentration at 3 h [9] [µM],concentration at 1 h [10] [µM],concentration at 1 h [11] [µM],survival at 20 mg/kg [12] [%],survival at 2 mg/kg [13] [%],Kd [14] [nM],Activity [15],survival at 0.2 mg/kg [16] [%],Cp [17]
CNC(=O)C[C@@H]1NC(=O)c2csc(n2)-c2ccc(-c3nc(N(CCCC(=O)O)C(=O)O[C@H]4CC[C@H](C(=O)O)CC4)cs3)nc2-c2csc(n2)-c2csc(n2)[C@H]([C@@H](O)c2ccccc2)NC(=O)CNC(=O)c2nc(sc2COC)[C@H](C(C)C)NC(=O)c2nc1sc2C,< 0.06,2.6,0.06,0.06,0.25,1,67,2.2,–,–,–,–,–,–,–,–,–
CNC(=O)C[C@@H]1NC(=O)c2csc(n2)-c2ccc(-c3nc(N(CCCC(=O)O)C(=O)OCCCC(=O)O)cs3)nc2-c2csc(n2)-c2csc(n2)[C@H]([C@@H](O)c2ccccc2)NC(=O)CNC(=O)c2nc(sc2COC)[C@H](C(C)C)NC(=O)c2nc1sc2C,0.5,11,0.5,0.03,1,2,–,11,72,0.0639,129,100,100,8,Active,0,BLD
CNC(=O)C[C@@H]1NC(=O)c2csc(n2)-c2ccc(-c3nc(N(CCCCCC(=O)O)C(=O)O[C@H]4CC[C@H](C(=O)O)CC4)cs3)nc2-c2csc(n2)-c2csc(n2)[C@H]([C@@H](O)c2ccccc2)NC(=O)CNC(=O)c2nc(sc2COC)[C@H](C(C)C)NC(=O)c2nc1sc2C,< 0.06,9.6,< 0.06,0.06,0.125,1,67,0.8,–,–,–,–,–,6,–,–,–
CNC(=O)C[C@@H]1NC(=O)c2csc(n2)-c2ccc(-c3nc(N(CCCCC(=O)O)C(=O)OC4CC(C(=O)O)C4)cs3)nc2-c2csc(n2)-c2csc(n2)[C@H]([C@@H](O)c2ccccc2)NC(=O)CNC(=O)c2nc(sc2COC)[C@H](C(C)C)NC(=O)c2nc1sc2C (some centres undefined),0.25,–,0.25,0.03,0.5,2,67,–,–,–,–,–,–,–,–,–,–
CNC(=O)C[C@@H]1NC(=O)c2csc(n2)-c2ccc(-c3nc(N(CCCCC(=O)O)C(=O)O[C@@H]4CC[C@@H](C(=O)O)C[C@H]4CCCCC(=O)O)cs3)nc2-c2csc(n2)-c2csc(n2)[C@H]([C@@H](O)c2ccccc2)NC(=O)CNC(=O)c2nc(sc2COC)[C@H](C(C)C)NC(=O)c2nc1sc2C,4,–,4,0.25,8,4,50,–,–,–,–,–,–,–,–,–,–
CNC(=O)C[C@@H]1NC(=O)c2csc(n2)-c2ccc(-c3nc(N(CCCC(=O)O)C(=O)c4ccc(C(=O)O)cn4)cs3)nc2-c2csc(n2)-c2csc(n2)[C@H]([C@@H](O)c2ccccc2)NC(=O)CNC(=O)c2nc(sc2COC)[C@H](C(C)C)NC(=O)c2nc1sc2C,16,–,32,4,32,> 32,30,–,–,–,–,–,–,–,–,–,–
CNC(=O)C[C@@H]1NC(=O)c2csc(n2)-c2ccc(-c3nc(N(CCCCC(=O)O)C(=O)[C@H]4CC[C@@H](C(=O)O)O4)cs3)nc2-c2csc(n2)-c2csc(n2)[C@H]([C@@H](O)c2ccccc2)NC(=O)CNC(=O)c2nc(sc2COC)[C@H](C(C)C)NC(=O)c2nc1sc2C,> 32,–,> 32,> 4,> 32,> 32,30,–,–,–,–,–,–,–,–,–,–
CN[C@H](CC(C)C)C(=O)N[C@H]1C(=O)N[C@@H](CC(N)=O)C(=O)N[C@H]2C(=O)N[C@H]3C(=O)N[C@H](C(=O)N[C@H](C(=O)O)c4cc(O)cc(O)c4-c4cc3ccc4O)[C@H](O)c3ccc(c(Cl)c3)Oc3cc2cc(c3O[C@@H]2O[C@H](CO)[C@@H](O)[C@H](O)[C@H]2O[C@H]2C[C@](C)(N)[C@H](O)[C@H](C)O2)Oc2ccc(cc2Cl)[C@H]1O [VANCOMYCIN],–,–,–,–,–,–,–,–,–,–,–,25,–,–,Active,–,–
CNC(=O)C[C@@H]1NC(=O)c2csc(n2)-c2ccc(-c3nc(N(CCCCC(=O)O)C(=O)[C@H]4CC[C@H]4C(=O)O)cs3)nc2-c2csc(n2)-c2csc(n2)[C@H]([C@@H](O)c2ccccc2)NC(=O)CNC(=O)c2nc(sc2COC)[C@H](C(C)C)NC(=O)c2nc1sc2C,16,–,32,4,32,> 32,30,–,–,–,–,–,–,–,–,–,–
CNC(=O)C[C@@H]1NC(=O)c2csc(n2)-c2ccc(-c3nc(N(CCCC(=O)O)C(=O)CCCCC(=O)O)cs3)nc2-c2csc(n2)-c2csc(n2)[C@H]([C@@H](O)c2ccccc2)NC(=O)CNC(=O)c2nc(sc2COC)[C@H](C(C)C)NC(=O)c2nc1sc2C,32,–,32,2,16,> 32,30,–,–,–,–,–,–,–,–,–,–
CNC(=O)C[C@@H]1NC(=O)c2csc(n2)-c2ccc(-c3nc(N(CCCCC(=O)O)C(=O)OCC4CC4C(=O)O)cs3)nc2-c2csc(n2)-c2csc(n2)[C@H]([C@@H](O)c2ccccc2)NC(=O)CNC(=O)c2nc(sc2COC)[C@H](C(C)C)NC(=O)c2nc1sc2C (some centres undefined),0.125,–,0.5,0.03,0.25,2,67,–,–,–,–,–,–,–,–,–,–
CNC(=O)C[C@@H]1NC(=O)c2csc(n2)-c2ccc(-c3nc(N(C/C=C/C(=O)O)C(=O)O[C@H]4CC[C@H](C(=O)O)CC4)cs3)nc2-c2csc(n2)-c2csc(n2)[C@H]([C@@H](O)c2ccccc2)NC(=O)CNC(=O)c2nc(sc2COC)[C@H](C(C)C)NC(=O)c2nc1sc2C,0.25,–,0.5,0.03,0.5,2,67,–,–,–,–,–,–,–,–,–,–
CNC(=O)C[C@@H]1NC(=O)c2csc(n2)-c2ccc(-c3nc(N(CCCCCCC(=O)O)C(=O)O[C@H]4CC[C@H](C(=O)O)CC4)cs3)nc2-c2csc(n2)-c2csc(n2)[C@H]([C@@H](O)c2ccccc2)NC(=O)CNC(=O)c2nc(sc2COC)[C@H](C(C)C)NC(=O)c2nc1sc2C,< 0.06,6.6,0.125,0.06,0.25,2,67,1,–,–,–,–,–,–,–,–,–
CNC(=O)C[C@@H]1NC(=O)c2csc(n2)-c2ccc(-c3nc(N(CCOCC(=O)O)C(=O)O[C@H]4CC[C@H](C(=O)O)CC4)cs3)nc2-c2csc(n2)-c2csc(n2)[C@H]([C@@H](O)c2ccccc2)NC(=O)CNC(=O)c2nc(sc2COC)[C@H](C(C)C)NC(=O)c2nc1sc2C,2,–,2,0.125,4,4,67,–,–,–,–,–,–,–,–,–,–
CNC(=O)C[C@@H]1NC(=O)c2csc(n2)-c2ccc(-c3nc(N(CCCCC(=O)O)C(=O)OCCC(CCCCC(=O)O)C(=O)O)cs3)nc2-c2csc(n2)-c2csc(n2)[C@H]([C@@H](O)c2ccccc2)NC(=O)CNC(=O)c2nc(sc2COC)[C@H](C(C)C)NC(=O)c2nc1sc2C (some centres undefined),8,–,16,0.5,16,32,50,–,–,–,–,–,–,–,–,–,–
CNC(=O)C[C@@H]1NC(=O)c2csc(n2)-c2ccc(-c3nc(N(CCCCC(=O)O)C(=O)OCc4ccc(C(=O)O)cn4)cs3)nc2-c2csc(n2)-c2csc(n2)[C@H]([C@@H](O)c2ccccc2)NC(=O)CNC(=O)c2nc(sc2COC)[C@H](C(C)C)NC(=O)c2nc1sc2C,1,–,1,0.125,2,4,67,–,–,–,–,–,–,–,–,–,–
